Assay results reported in ChEMBL document CHEMBL1629663, “Postantibiotic effects of telavancin against 16 gram-positive organisms” (Antimicrob Agents Chemother, 2009).
Converted amounts (≈) assume the structure as drawn.

Assays:
Format in all cases: functional
Staphylococcus aureus [1] = assay: Antimicrobial activity against heterogenous vancomycin-intermediate-, methicillin-resistant Staphylococcus aureus 873 assessed as time required to induce post antibiotic sub-MIC effect at 0.4 times MIC […] by plate counting method
Summary of the method: (§1)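 PAE was first induced with 10× MIC for 1 h at 35°C (inoculum about 5 × 10^6 CFU/ml, Mueller-Hinton broth) and ended by 1:1,000 dilution. Cultures were then split and given 0.2, 0.3 or 0.4× MIC, with one tube left without drug. Viable counts were taken before exposure, after dilution, then every 2 h until McFarland no. 1 turbidity. Two separate experiments, each with a new inoculum.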

Enterococcus faecium = assay: Antimicrobial activity against Enterococcus faecium HMC 588 assessed as time required to induce sub-MIC effect at 0.3 times MIC exposed for 2 hrs by plate counting method
Summary of the method: (§2)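 Unexposed Mueller-Hinton broth cultures (about 5 × 10^6 CFU/ml, 35°C) were handled as in the PA-SME set but without the 10× MIC pre-exposure. They were diluted 1:1,000, then given telavancin at final 0.2, 0.3 or 0.4× MIC, with a drug-free control. Viable counts were taken every 2 h until McFarland no. 1 turbidity. Effect duration comes from log10 CFU/ml-time plots; two separate experiments with new inocula.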

Staphylococcus aureus [2] = assay: Antimicrobial activity against vancomycin-intermediate-, methicillin-resistant Staphylococcus aureus 770 assessed as time required to induce sub-MIC effect at 0.3 times MIC exposed for 2 hrs by plate counting method
Summary of the method: (§3)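 SME, viable plate count method: no prior drug exposure. About 5 × 10^6 CFU/ml in Mueller-Hinton broth at 35°C received 0.2, 0.3 or 0.4× MIC, alongside a drug-free tube. Counts were taken at the start, then every 2 h until McFarland no. 1 turbidity, as log10 CFU/ml against time. Two separate experiments, each with a new inoculum.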

Staphylococcus aureus [3] = assay: Antimicrobial activity against vancomycin-intermediate-, methicillin-resistant Staphylococcus aureus 555 assessed as time required to induce post antibiotic sub-MIC effect at 0.3 times MIC […] by plate counting method; summary of the method: as §1
Staphylococcus aureus [4] = assay: Antimicrobial activity against heterogenous vancomycin-intermediate-, methicillin-resistant Staphylococcus aureus 618 assessed as post-antibiotic effect at 10 times MIC pre-exposed to Telavancin for 1 hr by plate counting method
Summary of the method: (§4)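 Viable plate count method in Mueller-Hinton broth. Direct colony suspension inoculum of about 5 × 10^6 CFU/ml was exposed to 10× MIC for 1 h at 35°C in a shaking water bath, then diluted 1:1,000 to remove drug. Counts were taken before exposure, at 0 h, then every 2 h until McFarland no. 1 turbidity. PAE = T − C, the time to a 1 log10 rise versus an unexposed growth control.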

Staphylococcus aureus [5] = assay: Antimicrobial activity against vancomycin-susceptible-, methicillin-resistant Staphylococcus aureus 1306 assessed as post-antibiotic effect at 10 times MIC pre-exposed to Telavancin for 1 hr by plate counting method
Summary of the method: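 Direct colony suspensions (~5 × 10^6 CFU/ml) were exposed to 10× MIC for 1 h at 35°C with shaking in Mueller-Hinton broth, then diluted 1:1,000 to remove drug. Viable plate counts were taken before exposure, at 0 h, then every 2 h until turbidity reached McFarland 1. PAE = T − C, the time for counts to rise 1 log10 versus the unexposed control. Two separate experiments were run.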

Staphylococcus aureus [6] = assay: Antimicrobial activity against vancomycin-intermediate-, methicillin-resistant Staphylococcus aureus 555 assessed as time required to induce post antibiotic sub-MIC effect at 0.4 times MIC […] by plate counting method; summary of the method: as §1
Enterococcus faecalis [7] = assay: Antimicrobial activity against Enterococcus faecalis HMC 571 assessed as time required to induce sub-MIC effect at 0.2 times MIC exposed for 2 hrs by plate counting method; summary of the method: as §2
Enterococcus faecalis [8] = assay: Antimicrobial activity against Enterococcus faecalis ATCC 29212 by microdilution method
Staphylococcus aureus [9] = assay: Antimicrobial activity against vancomycin-susceptible-, methicillin-resistant Staphylococcus aureus 1306 assessed as time required to induce sub-MIC effect at 0.3 times MIC exposed for 2 hrs by plate counting method
Summary of the method: (§5)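 Sub-MIC effect: cultures not preexposed to drug were diluted and handled as in the PA-SME procedure in Mueller-Hinton broth with final 0.2, 0.3 or 0.4× MIC, plus a drug-free control. Viable plate counts were taken every 2 h until McFarland 1 turbidity. Duration was derived from growth curves. Two experiments were run, each with a new inoculum.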

Streptococcus agalactiae [10] = assay: Antimicrobial activity against Streptococcus agalactiae HMC 5 assessed as time required to induce post antibiotic sub-MIC effect at 0.2 times MIC pre-exposed to Telavancin for 2 hrs by plate counting method; conditions: in the assay text read “for 1 hr” for “for 2 hrs”
Summary of the method: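 Mueller-Hinton broth cultures of about 5 × 10^6 CFU/ml were pre-exposed to telavancin at 10× MIC for 1 h at 35°C, then diluted 1:1,000. Telavancin was re-added to final 0.2, 0.3 or 0.4× MIC, alongside a drug-free tube. Viable counts were taken before exposure, after dilution, then every 2 h until McFarland no. 1 turbidity. Duration comes from log10 CFU/ml-versus-time plots; two separate experiments with fresh inocula.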

Staphylococcus aureus [11] = assay: Antimicrobial activity against vancomycin-intermediate-, methicillin-resistant Staphylococcus aureus 1984 assessed as time required to induce sub-MIC effect at 0.3 times MIC exposed for 2 hrs by plate counting method; summary of the method: as §3
Staphylococcus aureus [12] = assay: Antimicrobial activity against vancomycin-intermediate-, methicillin-resistant Staphylococcus aureus 770 assessed as time required to induce sub-MIC effect at 0.4 times MIC exposed for 2 hrs by plate counting method; summary of the method: as §5
Enterococcus faecalis [13] = assay: Antimicrobial activity against Enterococcus faecalis HMC 571 assessed as time required to induce sub-MIC effect at 0.3 times MIC exposed for 2 hrs by plate counting method; summary of the method: as §2
Staphylococcus aureus [14] = assay: Antimicrobial activity against vancomycin-intermediate-, methicillin-resistant Staphylococcus aureus 555 by microdilution method
Streptococcus pyogenes = assay: Antimicrobial activity against Streptococcus pyogenes HMC 414 assessed as time required to induce sub-MIC effect at 0.2 times MIC exposed for 2 hrs by plate counting method; summary of the method: as §2
Staphylococcus aureus [15] = assay: Antimicrobial activity against vancomycin-intermediate-, methicillin-resistant Staphylococcus aureus 555 assessed as post-antibiotic effect at 10 times MIC pre-exposed to Telavancin for 1 hr by plate counting method; summary of the method: as §4
Staphylococcus aureus [16] = assay: Antimicrobial activity against vancomycin-susceptible-, methicillin-resistant Staphylococcus aureus 1130 assessed as time required to induce sub-MIC effect at 0.4 times MIC exposed for 2 hrs by plate counting method; summary of the method: as §5
Staphylococcus aureus [17] = assay: Antimicrobial activity against vancomycin-resistant-, methicillin-resistant Staphylococcus aureus 510 assessed as time required to induce sub-MIC effect at 0.2 times MIC exposed for 2 hrs by plate counting method; summary of the method: as §5
Staphylococcus aureus [18] = assay: Antimicrobial activity against heterogenous vancomycin-intermediate-, methicillin-resistant Staphylococcus aureus 618 assessed as time required to induce post antibiotic sub-MIC effect at 0.3 times MIC […] by plate counting method; summary of the method: as §1
Streptococcus agalactiae [19] = assay: Antimicrobial activity against Streptococcus agalactiae HMC 5 assessed as time required to induce sub-MIC effect at 0.4 times MIC exposed for 2 hrs by plate counting method; summary of the method: as §2

With CCCCCCCCCCNCCN[C@@]1(C)C[C@H](O[C@H]2[C@H](Oc3c4cc5cc3Oc3ccc(cc3Cl)[C@@H](O)[C@@H](NC(=O)[C@@H](CC(C)C)NC)C(=O)N[C@@H](CC(N)=O)C(=O)N[C@H]5C(=O)N[C@H]3C(=O)N[C@H](C(=O)N[C@H](C(=O)O)c5cc(O)c(CNCP(=O)(O)O)c(O)c5-c5cc3ccc5O)[C@H](O)c3ccc(c(Cl)c3)O4)O[C@H](CO)[C@@H](O)[C@@H]2O)O[C@@H](C)[C@H]1O [TELAVANCIN] as the compound, how does the PAE (Staphylococcus aureus [1]) read?
Its PAE is 6.7 h.

And the PAE (Enterococcus faecium)?
Its PAE is 7.2 h.

What about the PAE (Staphylococcus aureus [2]) of the same compound?
Its PAE is 0.8 h.

And the PAE (Staphylococcus aureus [3])?
Its PAE is 10.3 h.

And the PAE (Staphylococcus aureus [4])?
The PAE was 1.7 h.

And the PAE (Staphylococcus aureus [5])?
Its PAE is 1.8 h.

And the PAE (Staphylococcus aureus [6])?
The PAE was > 10.3 h.

And the PAE (Enterococcus faecalis [7])?
The PAE was 0.1 h.

What about the MIC (Enterococcus faecalis [8]) of the same compound?
Its MIC is 0.25 µg/mL (≈ 0.142 µM).

And the PAE (Staphylococcus aureus [9])?
Its PAE is 5.1 h.

What about the PAE (Streptococcus agalactiae [10]) of the same compound?
The PAE was 0.8 h.

What about the PAE (Staphylococcus aureus [11]) of the same compound?
Its PAE is 2.6 h.

And the PAE (Staphylococcus aureus [12])?
The PAE was 0.8 h.

And the PAE (Enterococcus faecalis [13])?
Its PAE is 2.6 h.

And the MIC (Staphylococcus aureus [14])?
Its MIC is 0.5 µg/mL (≈ 0.285 µM).

What about the PAE (Streptococcus pyogenes) of the same compound?
The PAE was 0 h.

And the PAE (Staphylococcus aureus [15])?
Its PAE is 3.4 h.

And the PAE (Staphylococcus aureus [16])?
Its PAE is 6.5 h.

And the PAE (Staphylococcus aureus [17])?
The PAE was 1.9 h.

What about the PAE (Staphylococcus aureus [18]) of the same compound?
The PAE was 8.3 h.

And the PAE (Streptococcus agalactiae [19])?
The PAE was > 10.7 h.
